Bioassay records as filed in PubChem.
A selection: hits, their analogues and other compounds. The true share with any hit is near 3.9%.
tim23-1 inh: inhibits growth of tim23-1 mutant yeast; S. cerevisiae tim23-1 growth, BacTiter-Glo luminescence, 24 h; inhibition, % at 20 µM; 1.3% of 330,000 active;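 active means growth inhibition of the mutant yeast at or above 50%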;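 further: temperature-sensitive mutant grown at 25 °C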
UPR CHOP act: apoptotic UPR (CHOP) activation; CHO-CHOP luciferase reporter, luminescence; percent of tunicamycin response over DMSO baseline; 0.34% of 330,000 active; activation, % at 10 µM;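 active means at 10 µM dose, activation of 40% or more, normalized to positive control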
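Assay system: CHO-CHOP cells, stable luciferase reporter of PERK-eIF2a-CHOP signalling / Buffer or medium: F12 plus 10% serum / Compound dosing: one dose, 10 µM in 0.5% DMSO / Times: 6 h compound treatment, 37 °C / Technique: luciferase luminescence / Read-out: % reporter activation, DMSO baseline versus tunicamycin full activation / Benchmarks: tunicamycin and DMSO controls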
UPR XBP1 act: adaptive UPR (XBP1) activation. CHO-XBP1 luciferase reporter, IRE1-XBP1 UPR activation, luminescence; percent of tunicamycin response, DMSO as zero. activation, % at 20 µM. 0.33% of 330,000 active. AID 463104;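 active means versus positive control, 20 µM dose yields 30% or more activation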
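Signal: luciferase luminescence; Assay system: CHO-XBP1 luciferase reporter cells; Amount: one thousand reporter cells per well; Dosing: 20 µM single concentration, DMSO 1%; Benchmarks: high control tunicamycin 10 µg/mL final, low control DMSO vehicle only; Schedule: 6 h compound exposure at 37 °C, 5% CO2; Evaluation: percent activation relative to tunicamycin reference.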
TIM10 inh: inhibits growth of TIM10 yeast strain; S. cerevisiae TIM10 strain growth, BacTiter-Glo luminescence, 24 h; AID 463195; 1.4% of 330,000 active; inhibition, % at 10 µM;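 active means inhibition of 40% or more at the single tested concentration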;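 further: wild-type TIM10 isogenic control strain grown at permissive 25 °C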
tim10-1 inh: tim10-1 yeast growth inhibition | S. cerevisiae tim10-1 ts strain growth, BacTiter-Glo, 24 h | inhibition, % at 20 µM | 2.2% of 330,000 active | AID 463190;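 active means inhibition of at least 40%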;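 further: mutant grown at 25 °C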
tim23-1 confirm: confirmation of tim23-1 mutant yeast growth inhibitors | AID 463218 | inhibition, % at 20 µM | S. cerevisiae tim23-1 growth, BacTiter-Glo luminescence, 24 h | 83% of 4,400 active | shares compounds with tim23-1 inh;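 active means inhibition above about 39% in either of two replicate wells at 20 µM, limit read from the data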;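 further: temperature-sensitive tim23-1 mutant grown at 25 °C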
Numbers stand for hits; ! = not active in a repeat.

C[C@H](CCC(=O)O)[C@H]1CC[C@H]2[C@@H]3[C@H](O)C[C@@H]4C[C@H](O)CC[C@]4(C)[C@H]3CC[C@]12C was read as tim23-1 inh inactive, UPR CHOP act inactive, UPR XBP1 act inactive, TIM10 inh inactive and tim10-1 inh inactive.
For COc1cccc(C(=O)Nc2ccccc2C(=O)NCC2CCCO2)c1 (centres undefined) the results were tim23-1 inh inactive, UPR CHOP act inactive, UPR XBP1 act inactive, TIM10 inh inactive and tim10-1 inh inactive.
CC(C)(C)c1ccc(NC(=O)c2ccsc2)cc1 was read as tim23-1 inh 56, UPR CHOP act inactive, UPR XBP1 act inactive, TIM10 inh inactive, tim10-1 inh inactive and tim23-1 confirm 48.
Screening COC(=O)c1ccccc1NC(=O)c1nc(S(=O)(=O)Cc2ccccc2)ncc1Cl returned tim23-1 inh inactive, UPR CHOP act inactive, UPR XBP1 act inactive, TIM10 inh inactive and tim10-1 inh inactive.
COc1ccc(Cn2c(C)nc([N+](=O)[O-])c2SCC(=O)O)cc1[N+](=O)[O-] was read as tim23-1 inh 55, UPR CHOP act inactive, UPR XBP1 act inactive, TIM10 inh inactive, tim10-1 inh inactive and tim23-1 confirm inactive.
COc1ccc(NS(=O)(=O)c2ccc3c(c2)Cc2ccccc2-3)cn1 was read as tim23-1 inh 64, UPR CHOP act inactive, UPR XBP1 act inactive, TIM10 inh inactive, tim10-1 inh inactive and tim23-1 confirm inactive.
`CCN(CC)c1ccc(/C=N/NC(=O)c2ccc3c(c2)OCCO3)cc1` gave tim23-1 inh 59, UPR CHOP act inactive, UPR XBP1 act inactive, TIM10 inh inactive, tim10-1 inh inactive and tim23-1 confirm 57.
For Cc1c(C(=O)N2CCCC2)c(S(=O)(=O)N2CCN(c3ccccc3F)CC2)c(C)n1C the results were tim23-1 inh inactive, UPR CHOP act inactive, UPR XBP1 act inactive, TIM10 inh inactive and tim10-1 inh inactive.
Screening Cc1ccccc1OCC(=O)O/N=C(\N)Cc1cccs1 returned tim23-1 inh inactive, UPR CHOP act inactive, UPR XBP1 act inactive, TIM10 inh inactive and tim10-1 inh inactive.
Screening COc1ccccc1C(=O)Nc1cc(-c2ccc(C)cc2)no1 returned tim23-1 inh 55, UPR CHOP act inactive, UPR XBP1 act inactive, TIM10 inh inactive, tim10-1 inh inactive and tim23-1 confirm 47.
For COC(=O)CN(C)C(=O)c1cccc(OC2CCN(S(=O)(=O)N(C)C)CC2)c1 the results were tim23-1 inh inactive, UPR CHOP act inactive, UPR XBP1 act inactive, TIM10 inh inactive and tim10-1 inh inactive.
`O=C(Nc1oc2ccc(Cl)cc2c(=O)c1-c1ccc(F)cc1)c1ccco1` gave tim23-1 inh 53, UPR CHOP act inactive, UPR XBP1 act inactive, TIM10 inh inactive, tim10-1 inh inactive and tim23-1 confirm 46.
`CNC(=O)Cn1nc(C)c(S(=O)(=O)N2CCOCC2)c1C` gave tim23-1 inh inactive, UPR CHOP act inactive, UPR XBP1 act inactive, TIM10 inh inactive and tim10-1 inh inactive.
Screening Brc1ccc(-c2csc(Nc3nc(-c4ccc(Br)cc4)cs3)n2)cc1 returned tim23-1 inh 53, UPR CHOP act inactive, UPR XBP1 act inactive, TIM10 inh inactive, tim10-1 inh inactive and tim23-1 confirm inactive.
For Cc1cccc(N2CC(C(=O)NCc3ccco3)CC2=O)c1C (centres undefined) the results were tim23-1 inh inactive, UPR CHOP act inactive, UPR XBP1 act inactive, TIM10 inh inactive and tim10-1 inh inactive.
`COc1ccc(C(=O)N2CCc3ccc(NC(=O)c4ccccn4)cc3C2)cc1F` gave tim23-1 inh 52, UPR CHOP act inactive, UPR XBP1 act inactive, TIM10 inh inactive, tim10-1 inh inactive and tim23-1 confirm 40.
COc1ccc(Cl)cc1NC(=O)NCc1ccccn1 was read as tim23-1 inh inactive, UPR CHOP act inactive, UPR XBP1 act inactive, TIM10 inh inactive and tim10-1 inh inactive.
CC(C)(C)CC(=O)NC(=S)Nc1ccccc1C(F)(F)F was read as tim23-1 inh 51, UPR CHOP act inactive, UPR XBP1 act inactive, TIM10 inh inactive, tim10-1 inh inactive and tim23-1 confirm inactive.
